Results: ChEMBL document CHEMBL3621107, “Ring fusion strategy for synthesis and lead optimization of sulfur-substituted anthra[1,2-c][1,2,5]thiadiazole-6,11-dione derivatives as promising scaffold of antitumor agents” (Eur J Med Chem, 2015)

Tests used:
Format in all cases: functional
DU-145 = experiment: Cytotoxicity against human DU145 cells after 48 hrs by SRB assay; conditions: DU-145, 48 h
In short: (§1)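 NCI-60 human tumour cell panel screen, second stage, run by the NCI Developmental Therapeutics Program. Compounds were tested at five concentrations (0.01, 0.1, 1, 10 and 100 μM). Percentage growth was plotted against log10 concentration for each cell line. GI50, TGI and LC50 were taken from these dose-response curves.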

IGROV-1 = experiment: Cytotoxicity against human IGROV1 cells after 48 hrs by SRB assay; conditions: IGROV-1, 48 h; in short: as §1
CAKI-1 = experiment: Cytotoxicity against human Caki1 cells after 48 hrs by SRB assay; conditions: CAKI-1, 48 h; in short: as §1
PC-3 = experiment: Cytotoxicity against human PC3 cells after 48 hrs by SRB assay; conditions: PC-3, 48 h
In short: (§2)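 Second-stage NCI-60 panel run by the NCI Developmental Therapeutics Program, covering nine tumour subpanels. Five concentrations were tested: 0.01, 0.1, 1, 10 and 100 μM. Percentage growth at each level was plotted against log10 drug concentration. GI50, TGI and LC50 were read from these dose-response curves. Subpanel MID values were divided into the full-panel MID to give selectivity ratios.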

NCI-H522 = experiment: Cytotoxicity against human NCI-H522 cells after 48 hrs by SRB assay; conditions: NCI-H522, 48 h; in short: as §2
UO-31 = experiment: Cytotoxicity against human UO31 cells after 48 hrs by SRB assay; conditions: UO-31, 48 h
In short: (§3)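 NCI-60 five-dose study run by NCI DTP at 0.01, 0.1, 1, 10 and 100 µM. Percentage growth at each level was plotted against log10 concentration for each line, and GI50, TGI and LC50 were read from the dose-response curves.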

NCI-H23 = experiment: Cytotoxicity against human NCI-H23 cells after 48 hrs by SRB assay; conditions: NCI-H23, 48 h; in short: as §2
NCI-H226 = experiment: Cytotoxicity against human NCI-H226 cells after 48 hrs by SRB assay; conditions: NCI-H226, 48 h; in short: as §2
HCC 2998 = experiment: Cytotoxicity against human HCC2998 cells after 48 hrs by SRB assay; conditions: HCC 2998, 48 h; in short: as §1
MCF7 = experiment: Cytotoxicity against human MCF7 cells after 48 hrs by SRB assay; conditions: MCF7, 48 h; in short: as §1
[1] = Cytotoxicity against human CNS cancer cells assessed as growth inhibition after 48 hrs by SRB assay; conditions: Cancer cell lines
In short: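 NCI-60 five-dose data (0.01–100 μM) were grouped by tumour subpanel. A subpanel mean (MID) of GI50 was computed for the CNS cancer lines. A selectivity ratio was obtained as full-panel MID divided by subpanel MID: 3–6 counts as moderate, >6 as high.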

A498 = experiment: Cytotoxicity against human A498 cells after 48 hrs by SRB assay; conditions: A498, 48 h; in short: as §1
HOP-92 = experiment: Cytotoxicity against human HOP92 cells after 48 hrs by SRB assay; conditions: HOP-92, 48 h; in short: as §1
OVCAR-3 = experiment: Cytotoxicity against human OVCAR3 cells after 48 hrs by SRB assay; conditions: OVCAR-3, 48 h; for CC50: read-out: LC50 (the source's name); in short: as §2
MOLT-4 = experiment: Cytotoxicity against human MOLT4 cells after 48 hrs by SRB assay; conditions: MOLT-4, 48 h; in short: as §2
SK-MEL-5 = experiment: Cytotoxicity against human SK-MEL-5 cells after 48 hrs by SRB assay; conditions: SK-MEL-5, 48 h; in short: as §2
SF-295 = experiment: Cytotoxicity against human SF295 cells after 48 hrs by SRB assay; conditions: SF-295, 48 h; in short: as §2
CCRF-CEM = experiment: Cytotoxicity against human CCRF-CEM cells after 48 hrs by SRB assay; in short: as §1
HL-60(TB) = experiment: Cytotoxicity against human HL-60(TB) cells after 48 hrs by SRB assay; conditions: HL-60, 48 h
In short: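 NCI Developmental Therapeutics Program 60-cell-line screen, second stage: cells exposed to five concentrations (0.01, 0.1, 1, 10 and 100 μM). Growth is plotted against log10 concentration for each line, and GI50, TGI and LC50 are read from the dose-response curves.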

COLO 205 = experiment: Cytotoxicity against human COLO205 cells after 48 hrs by SRB assay; conditions: COLO 205, 48 h; in short: as §1
UACC-62 = experiment: Cytotoxicity against human UACC62 cells after 48 hrs by SRB assay; conditions: UACC-62, 48 h; in short: as §3
TK-10 = experiment: Cytotoxicity against human TK10 cells after 48 hrs by SRB assay; conditions: TK-10, 48 h; in short: as §3
SF-539 = experiment: Cytotoxicity against human SF539 cells after 48 hrs by SRB assay; conditions: SF-539, 48 h; in short: as §2
SW-620 = experiment: Cytotoxicity against human SW620 cells after 48 hrs by SRB assay; conditions: SW-620, 48 h; in short: as §3
HOP-62 = experiment: Cytotoxicity against human HOP62 cells after 48 hrs by SRB assay; conditions: HOP-62, 48 h; in short: as §1
SNB-75 = experiment: Cytotoxicity against human SNB75 cells after 48 hrs by SRB assay; conditions: SNB-75, 48 h; in short: as §3
UACC-257 = experiment: Cytotoxicity against human UACC257 cells after 48 hrs by SRB assay; conditions: UACC-257, 48 h; in short: as §3

O=C1c2ccccc2C(=O)c2c1cc(Sc1cccc(Cl)c1)c1nsnc21
GI50 (DU-145): 2.27 µM
LC50 (DU-145): 14.3 µM
TGI (DU-145): 5.09 µM
GI50 (IGROV-1): 2.07 µM
LC50 (IGROV-1): 26.7 µM
TGI (IGROV-1): 5.37 µM
GI50 (CAKI-1): 2.67 µM
LC50 (concentration causing 50% net cell kill) (CAKI-1): > 100 µM
TGI (CAKI-1): 9.15 µM
GI50 (PC-3): 2.27 µM
LC50 (concentration killing 50% of cells) (PC-3): 69.9 µM
TGI (PC-3): 11.8 µM
GI50 (NCI-H522): 1.84 µM
LC50 (concentration giving 50% net cell kill) (NCI-H522): 9.91 µM
TGI (NCI-H522): 4.26 µM
GI50 (UO-31): 1.78 µM
LC50 (UO-31): 9.73 µM
TGI (UO-31): 4.16 µM
GI50 (NCI-H23): 1 µM
LC50 (NCI-H23): 22.8 µM
TGI (NCI-H23): 3.58 µM
GI50 (NCI-H226): 2.39 µM
LC50 (concentration killing 50% of starting cells) (NCI-H226): 57.5 µM
TGI (NCI-H226): 6.06 µM
GI50 (HCC 2998): 16.2 µM
LC50 (HCC 2998): 62.1 µM
TGI (HCC 2998): 31.7 µM
GI50 (MCF7): 1.3 µM
LC50 (concentration killing 50% of cells) (MCF7): 8.78 µM
TGI (MCF7): 3.37 µM
GI50 [1]: 4.47 µM
GI50 (A498): 13 µM
LC50 (concentration killing 50% of cells) (A498): 6.54 µM
TGI (A498): 29.2 µM
GI50 (HOP-92): 2.3 µM
LC50 (concentration giving 50% net cell kill) (HOP-92): 15.8 µM
TGI (HOP-92): 5.23 µM
GI50 (OVCAR-3): 0.45 µM
TGI (OVCAR-3): 1.74 µM
CC50 (OVCAR-3): 6.5 µM
GI50 (MOLT-4): 0.64 µM
LC50 (MOLT-4): > 100 µM
TGI (MOLT-4): 3.27 µM
GI50 (SK-MEL-5): 0.99 µM
LC50 (SK-MEL-5): 4.87 µM
TGI (SK-MEL-5): 2.21 µM
GI50 (SF-295): 7.84 µM
LC50 (SF-295): 57.9 µM
TGI (SF-295): 22.9 µM
GI50 (CCRF-CEM): 0.56 µM
LC50 (CCRF-CEM): > 100 µM
TGI (CCRF-CEM): 6.26 µM
GI50 (HL-60(TB)): 2.51 µM
LC50 (HL-60(TB)): > 100 µM
TGI (HL-60(TB)): 6.71 µM
GI50 (COLO 205): 20 µM
LC50 (COLO 205): 61.3 µM
TGI (COLO 205): 35 µM
GI50 (UACC-62): 1.6 µM
LC50 (UACC-62): 6.54 µM
TGI (UACC-62): 3.26 µM
GI50 (TK-10): 5.31 µM
LC50 (concentration killing 50% of cells) (TK-10): 39.9 µM
TGI (TK-10): 14.8 µM
GI50 (SF-539): 2.19 µM
LC50 (SF-539): 7.55 µM
TGI (SF-539): 4.07 µM
GI50 (SW-620): 2.29 µM
LC50 (50% lethal concentration) (SW-620): 28.3 µM
TGI (SW-620): 5.21 µM
GI50 (HOP-62): 1.85 µM
LC50 (HOP-62): 8.81 µM
TGI (HOP-62): 4.04 µM
GI50 (SNB-75): 1.99 µM
LC50 (concentration killing 50% of cells) (SNB-75): 23.7 µM
TGI (SNB-75): 6.23 µM
GI50 (UACC-257): 1.52 µM
LC50 (UACC-257): 6.54 µM
TGI (UACC-257): 3.15 µM

O=C1c2ccccc2C(=O)c2c1cc(Sc1ccccc1Br)c1nsnc21
GI50 (DU-145): 21.5 µM
LC50 (DU-145): > 50 µM
TGI (DU-145): > 50 µM
GI50 (IGROV-1): 19.1 µM
LC50 (IGROV-1): > 50 µM
GI50 (CAKI-1): 17.2 µM
LC50 (concentration causing 50% net cell kill) (CAKI-1): > 50 µM
TGI (CAKI-1): > 50 µM
GI50 (PC-3): 14.8 µM
LC50 (concentration killing 50% of cells) (PC-3): > 50 µM
TGI (PC-3): > 50 µM
GI50 (NCI-H522): 14.9 µM
LC50 (concentration giving 50% net cell kill) (NCI-H522): > 50 µM
TGI (NCI-H522): > 50 µM
GI50 (UO-31): 14.9 µM
LC50 (UO-31): > 50 µM
TGI (UO-31): > 50 µM
GI50 (NCI-H23): 13.5 µM
LC50 (NCI-H23): > 50 µM
TGI (NCI-H23): > 50 µM
GI50 (NCI-H226): 19.4 µM
LC50 (concentration killing 50% of starting cells) (NCI-H226): > 50 µM
TGI (NCI-H226): > 50 µM
GI50 (HCC 2998): > 50 µM
LC50 (HCC 2998): > 50 µM
TGI (HCC 2998): > 50 µM
GI50 (MCF7): 7.28 µM
LC50 (concentration killing 50% of cells) (MCF7): 37.8 µM
TGI (MCF7): 16.6 µM
GI50 [1]: 21.8 µM
GI50 (A498): 10.7 µM
LC50 (concentration killing 50% of cells) (A498): > 50 µM
TGI (A498): > 50 µM
GI50 (HOP-92): 18.4 µM
LC50 (concentration giving 50% net cell kill) (HOP-92): > 50 µM
TGI (HOP-92): > 50 µM
GI50 (OVCAR-3): 10.2 µM
TGI (OVCAR-3): 22.8 µM
CC50 (OVCAR-3): > 50 µM
GI50 (MOLT-4): 7.21 µM
LC50 (MOLT-4): > 50 µM
TGI (MOLT-4): 41.2 µM
GI50 (SK-MEL-5): 5.08 µM
LC50 (SK-MEL-5): 24.3 µM
TGI (SK-MEL-5): 11.1 µM
GI50 (SF-295): 40.6 µM
LC50 (SF-295): > 50 µM
TGI (SF-295): > 50 µM
GI50 (CCRF-CEM): 4.88 µM
LC50 (CCRF-CEM): > 50 µM
TGI (CCRF-CEM): > 50 µM
GI50 (HL-60(TB)): 17.8 µM
LC50 (HL-60(TB)): > 50 µM
TGI (HL-60(TB)): > 50 µM
GI50 (COLO 205): > 50 µM
LC50 (COLO 205): > 50 µM
TGI (COLO 205): > 50 µM
GI50 (UACC-62): 12 µM
LC50 (UACC-62): > 50 µM
TGI (UACC-62): 40.8 µM
GI50 (TK-10): 29.7 µM
LC50 (concentration killing 50% of cells) (TK-10): > 50 µM
TGI (TK-10): > 50 µM
GI50 (SF-539): 10.3 µM
LC50 (SF-539): 40.5 µM
TGI (SF-539): 20.5 µM
GI50 (SW-620): 23.6 µM
LC50 (50% lethal concentration) (SW-620): > 50 µM
TGI (SW-620): > 50 µM
GI50 (HOP-62): 13.3 µM
LC50 (HOP-62): > 50 µM
TGI (HOP-62): 30.4 µM
GI50 (SNB-75): 14.9 µM
LC50 (concentration killing 50% of cells) (SNB-75): > 50 µM
TGI (SNB-75): > 50 µM
GI50 (UACC-257): 8.56 µM
LC50 (UACC-257): > 50 µM
TGI (UACC-257): 20.9 µM
